# ChEMBL document CHEMBL4219132, “Sulfamic acid promoted one-pot synthesis of phenanthrene fused-dihydrodibenzo-quinolinones: Anticancer activity, tubulin polymerization inhibition and apoptosis inducing studies” (Bioorg Med Chem, 2018)
# Calls of active or inactive are those of the source. The calls are words filed in the database; no cut-off is given here.
# Tests used:
# A549 [1] = experiment: Induction of apoptosis in human A549 cells assessed as viable cells at 1.25 uM after 48 hrs by Annexin-V/propidium iodide staining based flow cytometry (reference value: 93.39%); type: functional; conditions: A549, 48 h, read-out: Activity
# A549 [2] = experiment: Induction of mitochondrial membrane potential loss in human A549 cells assessed as increase in depolarized cell population after 24 hrs by JC-1-dye based flow-cytometry
# A549 [3] = experiment: Induction of apoptosis in human A549 cells assessed as early apoptotic cells at 5 uM after 48 hrs by Annexin-V/propidium iodide staining based flow cytometry (reference value: 5.27%); type: functional
# A549 [4] = experiment: Induction of apoptosis in human A549 cells assessed as early apoptotic cells at 1.25 uM after 48 hrs by Annexin-V/propidium iodide staining based flow cytometry (reference value: 5.27%); type: functional
# A549 [5] = experiment: Cell cycle arrest in human A549 cells assessed as accumulation at G2/M phase at 10 uM after 48 hrs by propidium iodide-staining based flow cytometry (reference value: 34.25 +/- 5.75%); type: functional
# [6] = Inhibition of pig brain tubulin polymerization assessed as reduction in tubulin assembly by fluorescence-based assay; design: species or system Sus scrofa
# In short: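 Kit assay with porcine brain tubulin (2 mg/mL) in 80 mM PIPES pH 6.9, 2.0 mM MgCl2, 0.5 mM EGTA, 1.0 mM GTP and glycerol. Test compound was used at final 10, 5, 2.5 or 1.25 μM. Polymerization was followed for 1 h at 37 °C by fluorescence reporter incorporation (ex 360/em 440 nm). Runs were in duplicate, and IC50 is the concentration inhibiting 50% of assembly versus control.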
# A549 [7] = experiment: Induction of apoptosis in human A549 cells assessed as chromatin condensation at 10 uM after 48 hrs by AO/EB double staining based fluorescence microscopy; type: functional, cell-based
# In short: (§1)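 A549 cells (1×10^6 cell/ml) were treated with different concentrations for 48 h at 37 °C in 5% CO2. Acridine orange and ethidium bromide (10 μg/mL each) were added, and after 10 min cells were viewed by fluorescence microscopy (ex 488/em 550 nm) at 200x.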
# A549 [8] = experiment: Induction of apoptosis in human A549 cells assessed as early apoptotic cells at 10 uM after 48 hrs by Annexin-V/propidium iodide staining based flow cytometry (reference value: 5.27%); type: functional
# A549 [9] = experiment: Induction of apoptosis in human A549 cells assessed as apoptotic body formation at 10 uM after 48 hrs by AO/EB double staining based fluorescence microscopy; type: functional, cell-based; in short: as §1
# A549 [10] = experiment: Induction of apoptosis in human A549 cells assessed as late apoptotic cells at 5 uM after 48 hrs by Annexin-V/propidium iodide staining based flow cytometry (reference value: 0.71%); type: functional
# A549 [11] = experiment: Induction of apoptosis in human A549 cells assessed as necrotic cells at 2.5 uM after 48 hrs by Annexin-V/propidium iodide staining based flow cytometry (reference value: 0.63%); type: functional
# A549 [12] = experiment: Induction of apoptosis in human A549 cells assessed as necrotic cells at 1.25 uM after 48 hrs by Annexin-V/propidium iodide staining based flow cytometry (reference value: 0.63%); type: functional
# A549 [13] = experiment: Induction of apoptosis in human A549 cells assessed as early apoptotic cells at 2.5 uM after 48 hrs by Annexin-V/propidium iodide staining based flow cytometry (reference value: 5.27%); type: functional
# A549 [14] = experiment: Induction of apoptosis in human A549 cells assessed as late apoptotic cells at 2.5 uM after 48 hrs by Annexin-V/propidium iodide staining based flow cytometry (reference value: 0.71%); type: functional
# A549 [15] = experiment: Induction of apoptosis in human A549 cells assessed as viable cells at 10 uM after 48 hrs by Annexin-V/propidium iodide staining based flow cytometry (reference value: 93.39%); type: functional; conditions: A549, 48 h, read-out: Activity
# A549 [16] = experiment: Cytotoxicity against human A549 cells assessed as reduction in cell viability by measuring cell shrinkage at 1.25 to 10 uM after 48 hrs by phase contrast microscopy; type: functional, cell-based
# In short: (§2)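 A549 cells (1×10^5 cells/mL) were plated in 6-well plates and left to adhere overnight. They were then incubated 48 h with 1.25, 2.5, 5.0 or 10.0 μM and examined for morphological changes by phase contrast microscopy at 200X.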
# A549 [17] = experiment: Cell cycle arrest in human A549 cells assessed as accumulation at sub G1 phase after 48 hrs by propidium iodide-staining based flow cytometry; type: functional
# A549 [18] = experiment: Induction of apoptosis in human A549 cells assessed as nuclei condensation at 1.25 to 10 uM after 48 hrs by DAPI staining-based fluorescence microscopy; type: functional, cell-based
# In short: (§3)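 A549 cells were treated for 48 h, washed with PBS, and permeabilised with 0.1% Tween 20 for 10 min. They were stained with 1 μM DAPI and viewed by fluorescence microscopy (ex 359/em 461 nm, DAPI filter) at 200X.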
# PC-3 = experiment: Cytotoxicity against human PC3 cells assessed as cell growth inhibition after 48 hrs by MTT assay; type: functional, cell-based; conditions: PC-3, 48 h
# In short: (§4)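 MTT assay. Cells were seeded at 1×10^4 per well in their medium with 10% FBS and allowed 24 h at 37 °C. Compound diluted in medium was added alongside a vehicle control and left for 48 h. MTT (0.5 mg/mL) was then added for 4 h, formazan dissolved in DMSO, and absorbance read at 570 nm. IC50 is the concentration inhibiting 50% of cells.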
# A549 [19] = experiment: Induction of apoptosis in human A549 cells assessed as horse-shoe shaped nuclei at 1.25 to 10 uM after 48 hrs by DAPI staining-based fluorescence microscopy; type: functional, cell-based; in short: as §3
# HT-29 = experiment: Cytotoxicity against human HT-29 cells assessed as cell growth inhibition after 48 hrs by MTT assay; type: functional, cell-based; conditions: HT-29, 48 h; in short: as §4
# A549 [20] = experiment: Induction of apoptosis in human A549 cells assessed as membrane blebbing at 10 uM after 48 hrs by AO/EB double staining based fluorescence microscopy; type: functional, cell-based; in short: as §1
# A549 [21] = experiment: Induction of apoptosis in human A549 cells assessed as viable cells at 2.5 uM after 48 hrs by Annexin-V/propidium iodide staining based flow cytometry (reference value: 93.39%); type: functional; conditions: A549, 48 h, read-out: Activity
# A549 [22] = experiment: Induction of apoptosis in human A549 cells assessed as necrotic cells at 5 uM after 48 hrs by Annexin-V/propidium iodide staining based flow cytometry (reference value: 0.63%); type: functional
# A549 [23] = experiment: Induction of apoptosis in human A549 cells assessed as viable cells at 5 uM after 48 hrs by Annexin-V/propidium iodide staining based flow cytometry (reference value: 93.39%); type: functional; conditions: A549, 48 h, read-out: Activity
# A549 [24] = experiment: Cytotoxicity against human A549 cells assessed as cell growth inhibition after 48 hrs by MTT assay; type: functional, cell-based; conditions: A549, 48 h; in short: as §4
# A549 [25] = experiment: Induction of apoptosis in human A549 cells assessed as necrotic cells at 10 uM after 48 hrs by Annexin-V/propidium iodide staining based flow cytometry (reference value: 0.63%); type: functional
# DU-145 = experiment: Cytotoxicity against human DU145 cells assessed as cell growth inhibition after 48 hrs by MTT assay; type: functional, cell-based; conditions: DU-145, 48 h; in short: as §4
# A549 [26] = experiment: Induction of apoptosis in human A549 cells assessed as late apoptotic cells at 1.25 uM after 48 hrs by Annexin-V/propidium iodide staining based flow cytometry (reference value: 0.71%); type: functional
# A549 [27] = experiment: Induction of apoptosis in human A549 cells assessed as cell shrinkage at 10 uM after 48 hrs by AO/EB double staining based fluorescence microscopy; type: functional; in short: as §1
# A549 [28] = experiment: Induction of apoptosis in human A549 cells after 48 hrs by Annexin-V/propidium iodide staining based flow cytometry; type: functional, cell-based
# A549 [29] = experiment: Induction of apoptosis in human A549 cells assessed as late apoptotic cells at 10 uM after 48 hrs by Annexin-V/propidium iodide staining based flow cytometry (reference value: 0.71%); type: functional
# A549 [30] = experiment: Induction of ROS generation in human A549 cells after 24 hrs by DCFDA dye-based fluorescent microscopy; type: functional, cell-based
# In short: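 A549 cells (1×10^6 cells/mL) were left to adhere overnight, then treated 24 h with 1.25, 2.5, 5.0 or 10.0 μM. Medium was replaced with medium containing 10 μM DCFDA for 30 min in the dark. Fluorescence was read on a plate reader (ex 488/em 525 nm) and cells were imaged by fluorescence microscopy. NAC and H2O2 (positive control) were included. Mean ± SEM, n=3.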
# MCF7 = experiment: Cytotoxicity against human MCF7 cells assessed as cell growth inhibition after 48 hrs by MTT assay; type: functional, cell-based; conditions: MCF7, 48 h; in short: as §4
# A549 [31] = experiment: Cell cycle arrest in human A549 cells assessed as accumulation at sub G1 phase at 10 uM after 48 hrs by propidium iodide-staining based flow cytometry (reference value: 4.52 +/- 2.47%); type: functional
# HCT-116 = experiment: Cytotoxicity against human HCT116 cells assessed as cell growth inhibition after 48 hrs by MTT assay; type: functional, cell-based; conditions: HCT-116, 48 h; in short: as §4
# A549 [32] = experiment: Induction of mitochondrial membrane potential loss in human A549 cells assessed as depolarized cell population at 10 uM after 24 hrs by JC-1-dye based flow-cytometry (reference value: 8.31 +/- 3.72%)
# A549 [33] = experiment: Cytotoxicity against human A549 cells assessed as reduction in cell viability by measuring cell detachment at 1.25 to 10 uM after 48 hrs by phase contrast microscopy; type: functional, cell-based; in short: as §2
structure (smiles),measurement,setting,value
COc1cc2c3c(c4cc(OC)c(OC)cc4c2cc1OC)C(c1ccc2c(c1)OCO2)CC(=O)N3 (stereo not drawn),viability at 1.25 µM,A549 [1],89.1%
same,Activity,A549 [2],Dose-dependent effect
same,Activity,A549 [3],24.86%
same,Activity,A549 [4],9.5%
same,Activity,A549 [5],61.2%
same,IC50,[6],5.15 µM
same,Activity,A549 [7],Active
same,Activity,A549 [8],50.6%
same,Activity,A549 [9],Active
same,Activity,A549 [10],0.92%
same,Activity,A549 [11],0.01%
same,Activity,A549 [12],0.09%
same,Activity,A549 [13],17.3%
same,Activity,A549 [14],0.85%
same,viability at 10 µM,A549 [15],47.5%
same,Activity,A549 [16],Dose-dependent effect
same,Activity,A549 [17],Dose-dependent effect
same,Activity,A549 [18],Active
same,IC50,PC-3,12.1 µM
same,Activity,A549 [19],Active
same,IC50,HT-29,7.84 µM
same,Activity,A549 [20],Active
same,viability at 2.5 µM,A549 [21],81.8%
same,Activity,A549 [22],0.01%
same,viability at 5 µM,A549 [23],74.2%
same,IC50,A549 [24],3.17 µM
same,Activity,A549 [25],0.01%
same,IC50,DU-145,17.5 µM
same,Activity,A549 [26],1.32%
same,Activity,A549 [27],Active
same,Activity,A549 [28],Dose-dependent effect
same,Activity,A549 [29],1.93%
same,Activity,A549 [30],Dose-dependent effect
same,IC50,MCF7,9.59 µM
same,Activity,A549 [31],31.22%
same,IC50,HCT-116,7.61 µM
same,Activity,A549 [32],79.8%
same,Activity,A549 [33],Dose-dependent effect
